Experimental data as given in ChEMBL document CHEMBL1811914, “Bioactive compounds from the aerial parts of Brachystemma calycinum and structural revision of an octacyclopeptide” (J Nat Prod, 2011).
Active and inactive are the calls of the source. No cut-off for these calls is given here. Where a SMILES comes first, the peptide text is derived from it.

Key:
[1] = test system: CRL-2573; test: Inhibition of high glucose-induced IL-6 secretion in rat CRL-2573 cells at 10 uM after 24 hrs by ELISA; assay type: functional, cell-based
Procedure, shortened: (§1)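 Rat mesangial cells (CRL-2573) grown in DMEM with 5.6 mM D-glucose (pH 7.4), 20% FCS, penicillin/streptomycin, 10 mM HEPES. At 80% confluence, growth arrested in 0.5% FCS for 24 h. Pretreated 1 h with compound (1 or 10 μM), then high glucose 24 h. Supernatant analyte quantified by sandwich ELISA, normalized to total cell protein (BCA).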

[2] = test system: CRL-2573; test: Inhibition of high glucose-induced collagen-4 secretion in rat CRL-2573 cells at 10 uM after 24 hrs by ELISA; assay type: functional, cell-based; procedure, shortened: as §1
[3] = test system: CRL-2573; test: Inhibition of high glucose-induced CCL2 secretion in rat CRL-2573 cells at 10 uM after 24 hrs by ELISA; assay type: functional, cell-based; procedure, shortened: as §1
[4] = test system: CRL-2573; test: Antioxidant activity against high glucose-induced intracellular ROS production in rat CRL-2573 cells assessed as carboxymethyl-H2-dichlorofluorescein diacetate conversion to 2',7'-dichlorofluorescein at 1 to 10 uM preincubated for 1 hr prior to high glucose challenge by flow cytometer; assay type: functional, cell-based
Procedure, shortened: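 Rat mesangial cells cultured and growth-arrested as for secretion assays. Exposed to 5.6 mM (normal) or 25 mM (high) D-glucose for up to 24 h, with or without compound preincubation. Intracellular ROS then measured.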

[5] = test system: RAW264.7; test: Inhibition of LPS-induced nitric oxide production in […] cells at 25 uM; assay type: functional, cell-based
[6] = Cytotoxicity in rat CRL-2573 cells at 10 uM after 24 hrs by trypan blue exclusion assay; assay type: cell-based; conditions: crl-2573, 24 h
[7] = test system: CRL-2573; test: Antioxidant activity against high glucose-induced intracellular superoxide ion production in rat CRL-2573 cells at 1 to 10 uM measured every minute for 30 mins by lucigenin-enhanced chemiluminescence assay in presence of NADPH; assay type: functional, cell-based
Procedure, shortened: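 Homogenates of cultured rat mesangial cells (100 μg/well) assayed by lucigenin-enhanced chemiluminescence. Dark-adapted lucigenin (5 μM) with or without NADPH (100 μM) added immediately before reading. Signal recorded every minute for 30 min.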

[8] = test system: CRL-2573; test: Inhibition of high glucose-induced collagen-1 secretion in rat CRL-2573 cells at 10 uM after 24 hrs by ELISA; assay type: functional, cell-based; procedure, shortened: as §1

| SMILES | inhibition [1] | inhibition [2] | inhibition [3] | Activity [4] | inhibition [5] | Activity [6] | Activity [7] | inhibition [8] |
| --- | --- | --- | --- | --- | --- | --- | --- | --- |
| COC1CCC(=O)N1[C@@H]1C=C(COC(=O)c2ccc[nH]2)CO1 (some centres undefined) | Active | Active | Active | – | – | – | – | – |
| CC(C)C[C@@H]1NC(=O)CNC(=O)[C@H](C)NC(=O)[C@@H]2CCCN2C(=O)[C@@H]2CCCN2C(=O)[C@H](Cc2ccccc2)NC(=O)[C@H]([C@@H](C)O)NC(=O)[C@H](C)NC1=O (HELM PEPTIDE1{A.G.L.A.T.F.P.P}$PEPTIDE1,PEPTIDE1,1:R1-8:R2$$$V2.0) | Active | Active | Active | Active | inactive | Non-toxic | Active | Active |
| CC(C)C[C@@H]1NC(=O)CNC(=O)[C@H](C(C)C)NC(=O)[C@@H]2CCCN2C(=O)[C@H](Cc2ccccc2)NC(=O)[C@H]([C@@H](C)O)NC(=O)[C@@H]2CCCN2C(=O)[C@H]([C@@H](C)O)NC1=O (HELM PEPTIDE1{F.P.V.G.L.T.P.T}$PEPTIDE1,PEPTIDE1,1:R1-8:R2$$$V2.0) | Active | Active | Active | – | – | – | – | – |
